Results: ChEMBL document CHEMBL2203287, “Synthesis and biological evaluation of novel heterocyclic derivatives of combretastatin A-4” (Bioorg Med Chem Lett, 2012)
Activity calls are given as the source filed them. The rule behind the calls is not given here.

Legend:
Ovis aries = organism: Ovis aries; experiment: Inhibition of sheep brain tubulin assembly at 32 uM incubated for 10 mins at 37 degC followed by 5 mins incubation at 0 degC by turbidimetry
SKv-a [1] = experiment: Induction of microtubule depolymerization in human SKv-a cells at 10 '-6 M by confocal microscopy; format: cell-based
HaCaT [2] = experiment: Mitotic arrest in human HaCaT cells at 5 uM after 24 hrs using propidium iodide by flow cytometry; format: functional, cell-based
How it was run: (§1)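 Exponentially growing cells given 5×10^-6 M for 24 h, with 0.5% DMSO vehicle control. Cells detached with gentle Accutase, then stained in suspension with propidium iodide 0.05 mg/mL in citrate buffer with Nonidet P40 for 1 h at 4 °C. FACS on 20,000 cells for G1/S/G2/M distribution; run in triplicate.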

SKv-a [3] = experiment: Induction of morphological changes in human SKv-a cells assessed as cell rounding at 10 '-6 M by confocal microscopy; format: functional, cell-based
How it was run: (§2)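 Cells were fixed and immunostained for beta-tubulin with a monoclonal antibody, then detected with goat anti-mouse FITC secondary. Confocal optical sections were taken at ×63 objective magnification. Vehicle-treated controls were imaged in parallel.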

HaCaT [4] = experiment: Induction of morphological changes in human HaCaT cells assessed as cell rounding at 10 '-6 M by confocal microscopy; format: functional, cell-based; how it was run: as §2
[5] = Induction of morphological changes in human SKv-a cells assessed as loss of radial distribution of structured microtubules at 10 '-6 M by confocal microscopy; format: functional, cell-based; how it was run: as §2
HaCaT [6] = experiment: Induction of microtubule depolymerization in human HaCaT cells at 10 '-6 M by confocal microscopy; format: cell-based
HaCaT [7] = experiment: Antiproliferative activity against human HaCaT cells assessed as cell viability by MTT assay; format: functional, cell-based
How it was run: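 MTT read-out of metabolic activity, taken as the number of viable cells remaining after 72 h continuous exposure of cultured keratinocytes.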

HaCaT [8] = experiment: Induction of morphological changes in human HaCaT cells assessed as loss of radial distribution of structured microtubules at 10 '-6 M by confocal microscopy; format: functional, cell-based; how it was run: as §2
[9] = Inhibition of sheep brain tubulin assembly compound incubated for 10 mins at 37 degC followed by 5 mins incubation at 0 degC by turbidimetry; set-up: species or system Ovis aries
SKv-a [10] = experiment: Induction of morphological changes in human SKv-a cells assessed as cell detachment at 10 '-6 M by confocal microscopy; format: functional, cell-based; how it was run: as §2
SKv-a [11] = experiment: Mitotic arrest in human SKv-a cells at 5 uM after 24 hrs using propidium iodide by flow cytometry; format: functional, cell-based; how it was run: as §1
HaCaT [12] = experiment: Induction of morphological changes in human HaCaT cells assessed as cell detachment at 10 '-6 M by confocal microscopy; format: functional, cell-based; how it was run: as §2

Q: Which inhibition (Ovis aries) does the source give for `COc1cc(/C=C/c2cc3ccccc3o2)cc(OC)c1OC` here?
A: The inhibition was 23%.

Q: For `COc1cc(/C=C\c2cc3ccccc3s2)cc(OC)c1OC`, which Activity (SKv-a [1]) is on record?
A: Its Activity is “Active”.

Q: What about the Activity (HaCaT [2]) of the same molecule?
A: Its Activity is “Active”.

Q: And the Activity (SKv-a [3])?
A: The Activity was “Active”.

Q: And the Activity (HaCaT [4])?
A: Its Activity is “Active”.

Q: What about the Activity [5] of the same molecule?
A: The Activity was “Active”.

Q: What about the Activity (HaCaT [6]) of the same molecule?
A: Its Activity is “Active”.

Q: What about the IC50 (HaCaT [7]) of the same molecule?
A: The IC50 was 16 nM.

Q: What about the Activity (HaCaT [8]) of the same molecule?
A: Its Activity is “Active”.

Q: What about the IC50 [9] of the same molecule?
A: The IC50 was 2600 nM.

Q: And the Activity (SKv-a [10])?
A: Its Activity is “Active”.

Q: What about the Activity (SKv-a [11]) of the same molecule?
A: Its Activity is “Active”.

Q: What about the Activity (HaCaT [12]) of the same molecule?
A: The Activity was “Active”.

Q: Which IC50 [9] does the source give for `COc1cc(/C=C\c2cc3ccccc3[nH]2)cc(OC)c1OC` here?
A: The IC50 was 21000 nM.

Q: With `COc1cc([C@@H]2c3cc4c(cc3C[C@H]3COC(=O)[C@@H]32)OCO4)cc(OC)c1OC` [DESOXYPODOPHYLLOTOXIN] as the molecule, how does the IC50 [9] read?
A: Its IC50 is 1700 nM.

Q: For `COc1ccc(/C=C\c2cc(OC)c(OC)c(OC)c2)cc1O` [COMBRETASTATIN A4], which Activity (SKv-a [1]) is on record?
A: Its Activity is “Active”.

Q: And the Activity (HaCaT [6])?
A: The Activity was “Active”.

Q: What about the IC50 (HaCaT [7]) of the same molecule?
A: Its IC50 is 1 nM.

Q: For `COc1cc(/C=C\c2cc3ccccc3o2)cc(OC)c1OC`, which IC50 [9] is on record?
A: The IC50 was 9600 nM.

Q: For `COc1cc(/C=C/c2cc3ccccc3s2)cc(OC)c1OC`, which Activity (SKv-a [1]) is on record?
A: The Activity was “Active”.

Q: What about the Activity (HaCaT [2]) of the same molecule?
A: The Activity was “Active”.

Q: What about the Activity (HaCaT [6]) of the same molecule?
A: The Activity was “Active”.

Q: What about the IC50 [9] of the same molecule?
A: The IC50 was 8400 nM.

Q: What about the Activity (SKv-a [11]) of the same molecule?
A: Its Activity is “Active”.

Q: Which results are given for `COc1cc2c(c(OC)c1OC)-c1ccc(OC)c(=O)cc1[C@@H](NC(C)=O)CC2` [COLCHICINE]?
A: Activity (SKv-a [1]): Active; Activity (SKv-a [3]): Active; Activity (HaCaT [4]): Active; Activity [5]: Active; Activity (HaCaT [6]): Active; IC50 (HaCaT [7]): 12 nM; Activity (HaCaT [8]): Active; Activity (SKv-a [10]): Active; Activity (HaCaT [12]): Active
